Test results as given in ChEMBL document CHEMBL3792374, “Discovery of a ring-opened derivative of 3-n-butylphthalide bearing NO/H2S-donating moieties as a potential anti-ischemic stroke agent” (Eur J Med Chem, 2016).
Active and inactive are the calls of the source. The rule behind the calls is not given here.

Experiments:
[1] = Antiplatelet activity in rabbit platelet-rich plasma assessed as inhibition of ADP-induced platelet aggregation at 0.1 mM preincubated for 5 mins followed by addition of ADP measured within 5 mins by Borns turbidimetric method in presence of H2S scavenger BSS; assay type: functional; conditions: Oryctolagus cuniculus
Outline: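 Rabbit carotid blood was citrated (3.8%, 9:1). PRP was obtained at 500 g for 10 min and PPP at 3000 g for 10 min. PRP was preincubated in duplicate for 5 min at 37 °C with 0.1 mM compound, plus carboxy-PTIO or BSS where indicated. ADP was then added and maximal light transmission recorded within 5 min, within 3 h of blood collection. Inhibition % was calculated versus control. Mean ± SD of three independent experiments.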

Liver = experiment: Induction of hydrogen sulfide release in rat liver homogenate at 100 uM after 30 mins by microplate reader method (reference value: 1.03 to 1.21%); assay type: functional, tissue-based
Outline: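 Compound was incubated at 37 °C for 0–90 min with fresh rat liver homogenate. The reaction was stopped with 1% zinc acetate and 10% trichloroacetic acid. N,N-dimethyl-p-phenylenediamine sulfate in 7.2 M HCl and FeCl3 in 1.2 M HCl were added, and absorbance was read at 670 nm after 10 min. Values were calculated against an NaHS standard curve as cumulative % conversion to H2S, n = 6.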

[2] = Induction of nitric oxide release in potassium phosphate buffer at pH 7.4 at 0.1 mM after 15 mins by Griess assay; assay type: physicochemical; conditions: pH 7.4, 0.25 h, 100 µM
Outline: (§1)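 Compound (0.1 mM) in PBS pH 7.4 containing 2% DMSO and 5.0 mM L-cysteine was held at 37 °C for 15–300 min. Samples were taken every 15 min up to 120 min, then every 30 min. Each sample was reacted with Griess reagent for 10 min at 37 °C and absorbance read at 540 nm. Nitrite was quantified from a nitrite standard curve. Means reported; intra-group variation <10%.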

[3] = Induction of nitric oxide release in potassium phosphate buffer at pH 7.4 at 0.1 mM after 75 mins by Griess assay; assay type: physicochemical; conditions: pH 7.4, 1.25 h, 100 µM; outline: as §1
Rattus norvegicus [4] = experiment: (§2) Antioxidant activity in Sprague-Dawley rat brain tissue model of transient middle cerebral artery occlusion stroke model assessed as malondialdehyde levels per mg of protein at 380 mg/kg administered via oral gavage for 7 days after ischemia onset measured 24 hrs after reperfusion (reference value: 1.46 nmol); assay type: functional; conditions: in the assay text read “before ischemia onset” for “after ischemia onset”
Outline: (§3)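 Male SD rats (280–320 g; n = 12 per group) were gavaged daily for 7 days, with 0.5% CMC-Na as vehicle. Two hours after the last dose they were anesthetized with chloral hydrate (300 mg/kg ip) and underwent 2 h MCAO followed by reperfusion. Brains were taken 24 h after reperfusion, rinsed in cold saline and stored at −70 °C. Protein was quantified, then GSH, SOD, GSH-Px and MDA were measured by kits. Mean ± SD, n = 6, ANOVA/Tukey.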

[5] = Induction of nitric oxide release in potassium phosphate buffer at pH 7.4 at 0.1 mM after 180 mins by Griess assay; assay type: physicochemical; conditions: pH 7.4, 3 h, 100 µM; outline: as §1
Rattus norvegicus [6] = experiment: Antioxidant activity in Sprague-Dawley rat brain tissue model of transient middle cerebral artery occlusion stroke model assessed as increase in glutathione peroxidase levels per mg of protein at 380 mg/kg […] measured 24 hrs after reperfusion by DTNB assay relative to control; assay type: functional
Rattus norvegicus [7] = experiment: as §2, with “glutathione” for “malondialdehyde”, “reperfusion by DTNB assay” for “reperfusion”, “23.47” for “1.46”; assay type: functional; conditions: in the assay text read “before ischemia onset” for “after ischemia onset”; outline: as §3
Rattus norvegicus [8] = experiment: Antioxidant activity in Sprague-Dawley rat brain tissue model of transient middle cerebral artery occlusion stroke model assessed as increase in glutathione levels per mg of protein at 80 mg/kg […] measured 24 hrs after reperfusion by DTNB assay (reference value: 23.47 nmol); assay type: functional
[9] = Induction of nitric oxide release in potassium phosphate buffer at pH 7.4 at 0.1 mM after 150 mins by Griess assay; assay type: physicochemical; conditions: pH 7.4, 2.5 h, 100 µM; outline: as §1
Rattus norvegicus [10] = experiment: Neuroprotective activity in Sprague-Dawley rat model of transient middle cerebral artery occlusion stroke model assessed as neurological deficit at 80 mg/kg administered via oral gavage for 7 days after ischemia onset measured 24 hrs after middle cerebral artery occlusion by Longa's method; assay type: functional, organism-based; conditions: in the assay text read “before ischemia onset” for “after ischemia onset”
Outline: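 Male SD rats (280–320 g) received daily gavage for 7 days, with 0.5% CMC-Na as vehicle. Two hours after the last dose they underwent 2 h MCAO with reperfusion under chloral hydrate anesthesia; core temperature was held at 37 °C. Neurological deficit was scored blinded by Longa's method 24 h after reperfusion, between 10 and 11 a.m. Kruskal–Wallis test followed by Mann–Whitney U test.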

[11] = Induction of nitric oxide release in potassium phosphate buffer at pH 7.4 at 0.1 mM after 60 mins by Griess assay; assay type: physicochemical; conditions: pH 7.4, 1 h, 100 µM; outline: as §1

CCCCC(OC(=O)CN1CCN(CCCCCOc2ccc(-c3cc(=S)ss3)cc2)CC1)c1ccccc1C(=O)Oc1ccc(/C=C/C(=O)OCCO[N+](=O)[O-])cc1OC (racemic)
inhibition at 100 µM [1]: 20.9%
Activity (Liver): 3.04%
Activity [2]: 3.16 µM
Activity [3]: 8.48 µM
Activity (Rattus norvegicus [4]): 0.86 nmol
Activity [5]: 10.3 µM
Activity (Rattus norvegicus [6]): 69.26%
Activity (Rattus norvegicus [7]): 28.05 nmol
Activity (Rattus norvegicus [8]): 25.22 nmol
Activity [9]: 10.23 µM
Activity (Rattus norvegicus [10]): inactive
Activity [11]: 8.03 µM
